We go through 11 compounds from ChEMBL document CHEMBL4152223 (Eur J Med Chem, 2018).

One may read the MIC as the smallest concentration in the dilution series that meets the test's criterion for growth inhibition. A high value points to a need for much substance. The term IC50 denotes the concentration that gives 50% inhibition.

SMILES strings stand for the structures. ≈ marks a conversion by molar mass, not a printed value.

Test [1] relates to Mycobacterium tuberculosis. Description: Antimycobacterial activity against Mycobacterium tuberculosis H37Rv after 14 days. The format is functional. The note with it: 336 h.
Test [2] concerns Mycobacterium tuberculosis. Description: Antimycobacterial activity against Mycobacterium tuberculosis H37Rv after 21 days. The format is functional. The note with it: 504 h.
For test [3], the system named is Mycobacterium avium. Kind of test: Antimycobacterial activity against INH/RIF/OFX resistant Mycobacterium avium 330/88 after 14 days. The note with it: 330/88, 336 h. The format is functional.
Test [4] has as its system Mycobacterium avium. Kind of test: Antimycobacterial activity against INH/RIF/OFX resistant Mycobacterium avium 330/88 after 21 days. The format is functional. The note with it: 330/88, 504 h.
Test [5] has as its system Mycobacterium kansasii. Kind of test: Antimycobacterial activity against Mycobacterium kansasii 235/80 after 7 days. The format is functional. The note with it: 235/80, 168 h.
Test [6] relates to Mycobacterium kansasii. Description: Antimycobacterial activity against Mycobacterium kansasii 235/80 after 14 days. In kind it is functional. The note with it: 235/80, 336 h.
Test [7] concerns Mycobacterium kansasii. Description: Antimycobacterial activity against Mycobacterium kansasii 235/80 after 21 days. The format is functional. The note with it: 235/80, 504 h.
Test [8] has as its system Mycobacterium kansasii. Description: Antimycobacterial activity against Mycobacterium kansasii 6509/96 after 7 days. The format is functional. The note with it: 6509/96, 168 h.
Test [9] deals with Mycobacterium kansasii. Kind of test: Antimycobacterial activity against Mycobacterium kansasii 6509/96 after 14 days. The format is functional. The note with it: 6509/96, 336 h.
For test [10], the system named is Mycobacterium kansasii. Description: Antimycobacterial activity against Mycobacterium kansasii 6509/96 after 21 days. In kind it is functional. The note with it: 6509/96, 504 h.
For test [11], the system named is HepG2. Description: Cytotoxicity against human HepG2 cells assessed as reduction in cell viability by MTS assay. The format is cell-based. In outline: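 HepG2 human hepatocellular carcinoma cells (passage 2-4) were cultured in Eagle's MEM with 10% FBS, 1% L-glutamine and non-essential amino acids. Compounds were dissolved in DMSO and tested in triplicate at eight concentrations. Viability was read by colorimetric MTS tetrazolium reduction. Controls were 100% viability and 0% viability (10% DMSO). IC50 is the concentration reducing viability to 50% of control.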
A general note: Formazan colour is commonly taken as a measure of viable cells.

In the case of `CCCCCCCCCCCCCCNC(=O)NNC(=O)c1ccncc1`, the MIC in test [1] stood at 32 µM (≈ 12 µg/mL); in [2], 62.5 µM (≈ 23.5 µg/mL); in [3], 125 µM (≈ 47.1 µg/mL); in [4], 125 µM (≈ 47.1 µg/mL); in [5] it was 32 µM (≈ 12 µg/mL); in test [6], 62.5 µM (≈ 23.5 µg/mL). For the same compound, the MIC in test [7] stood at 62.5 µM (≈ 23.5 µg/mL); in test [8], 32 µM (≈ 12 µg/mL); in test [9], 62.5 µM (≈ 23.5 µg/mL); in test [10], 62.5 µM (≈ 23.5 µg/mL). Moreover, in test [11], the IC50 was over 50 µM.
Turning to `CCCCCCCCCCCCCCCNC(=O)NNC(=O)c1ccncc1`, the MIC in test [1] was 32 µM (≈ 12.5 µg/mL); in test [2], 62.5 µM (≈ 24.4 µg/mL); in test [3] it was 125 µM (≈ 48.8 µg/mL); in [4], 125 µM (≈ 48.8 µg/mL); in test [5], 32 µM (≈ 12.5 µg/mL); in test [6] it was 62.5 µM (≈ 24.4 µg/mL). The MIC in test [7] is 62.5 µM (≈ 24.4 µg/mL); in [8] it was 62.5 µM (≈ 24.4 µg/mL); in test [9], 62.5 µM (≈ 24.4 µg/mL); in test [10], 125 µM (≈ 48.8 µg/mL). The IC50 in test [11] was over 75 µM.
In the case of `CCCCCCCCCNc1nnc(-c2ccncc2)o1`, the MIC in test [1] was 62.5 µM (≈ 18 µg/mL); in test [2], 62.5 µM (≈ 18 µg/mL); in [3], 125 µM (≈ 36 µg/mL); in test [4], 125 µM (≈ 36 µg/mL); in test [5], 125 µM (≈ 36 µg/mL); in test [6] it was 250 µM (≈ 72.1 µg/mL). The MIC in test [7] is 250 µM (≈ 72.1 µg/mL); in test [8], 125 µM (≈ 36 µg/mL); in [9], 250 µM (≈ 72.1 µg/mL); in [10], 250 µM (≈ 72.1 µg/mL). Also, the IC50 in [11] was over 50 µM.
For the compound `CCCNc1nnc(-c2ccncc2)o1`, the MIC in test [1] was 500 µM (≈ 102 µg/mL); in test [2] it was 500 µM (≈ 102 µg/mL); in test [3], over 1000 µM; in test [4] it was over 1000 µM; in test [5], 500 µM (≈ 102 µg/mL); in test [6], 1000 µM (≈ 204 µg/mL). The MIC in test [7], in test [8], in [9] and in test [10] was 1000 µM (≈ 204 µg/mL) in each case.
Consider `CCCCCCNc1nnc(-c2ccncc2)o1`, for which the MIC in test [1] came out at 250 µM (≈ 61.6 µg/mL); in test [2] it was 250 µM (≈ 61.6 µg/mL); in test [3], 500 µM (≈ 123 µg/mL); in [4], 500 µM (≈ 123 µg/mL); in test [5], 250 µM (≈ 61.6 µg/mL); in test [6], 500 µM (≈ 123 µg/mL). The MIC in [7] is 500 µM (≈ 123 µg/mL); in test [8] it was 125 µM (≈ 30.8 µg/mL); in test [9], 250 µM (≈ 61.6 µg/mL); in [10], 500 µM (≈ 123 µg/mL).
For `CCCCCCCCCCCCCNc1nnc(-c2ccncc2)o1`, the MIC in [1], in [2], in [3], in [4], in test [5] and in test [6] was 250 µM (≈ 86.1 µg/mL) throughout. Also, the MIC in [7] was 250 µM (≈ 86.1 µg/mL); in [8], 125 µM (≈ 43.1 µg/mL); in test [9], 250 µM (≈ 86.1 µg/mL); in test [10], 250 µM (≈ 86.1 µg/mL).
On to `CCNc1nnc(-c2ccncc2)o1`, for which the MIC in test [1] was over 1000 µM; in test [2] it was over 1000 µM; in test [3], over 1000 µM; in test [4] it was over 1000 µM; in [5], 1000 µM (≈ 190 µg/mL); in test [6], over 1000 µM. Also, the MIC in [7] is over 1000 µM; in test [8] it was 1000 µM (≈ 190 µg/mL); in test [9], over 1000 µM; in [10], over 1000 µM.
For the compound `CNc1nnc(-c2ccncc2)o1`, the MIC in test [1] was 500 µM (≈ 88.1 µg/mL); in [2] it was 500 µM (≈ 88.1 µg/mL); in [3], over 1000 µM; in [4], over 1000 µM; in test [5], 500 µM (≈ 88.1 µg/mL); in test [6] it was 1000 µM (≈ 176 µg/mL). The MIC in test [7] was over 1000 µM; in test [8] it was 1000 µM (≈ 176 µg/mL); in [9], 1000 µM (≈ 176 µg/mL); in test [10], 1000 µM (≈ 176 µg/mL).
Turning to `CCCCCCCCCCCCCCCNc1nnc(-c2ccncc2)o1`, the MIC in test [1] was determined as 125 µM (≈ 46.6 µg/mL); in [2], 125 µM (≈ 46.6 µg/mL); in test [3], 250 µM (≈ 93.1 µg/mL); in [4] it was 500 µM (≈ 186 µg/mL); in test [5], 62.5 µM (≈ 23.3 µg/mL); in test [6], 125 µM (≈ 46.6 µg/mL). Besides, the minimal inhibitory concentration (MIC) came to 250 µM (≈ 93.1 µg/mL) in [7], 125 µM (≈ 46.6 µg/mL) in test [8], 250 µM (≈ 93.1 µg/mL) in test [9] and 250 µM (≈ 93.1 µg/mL) in test [10].
`CCCCCNc1nnc(-c2ccncc2)o1`: the MIC is 62.5 µM (≈ 14.5 µg/mL) in test [1]; 62.5 µM (≈ 14.5 µg/mL) in test [2]; over 1000 µM in [3]; over 1000 µM in test [4]; 500 µM (≈ 116 µg/mL) in test [5]; 1000 µM (≈ 232 µg/mL) in test [6]. In addition, the MIC in [7] turned out to be 1000 µM (≈ 232 µg/mL); in [8], 500 µM (≈ 116 µg/mL); in test [9] it was 1000 µM (≈ 232 µg/mL); in [10], 1000 µM (≈ 232 µg/mL).
For the compound `CCCCCCCCCCCCCCCCCCNc1nnc(-c2ccncc2)o1`, the MIC is 125 µM (≈ 51.8 µg/mL) in test [1]; 250 µM (≈ 104 µg/mL) in [2]; 500 µM (≈ 207 µg/mL) in test [3]; 500 µM (≈ 207 µg/mL) in test [4]; 250 µM (≈ 104 µg/mL) in [5]; 250 µM (≈ 104 µg/mL) in [6]. Also, the MIC in test [7] stood at 250 µM (≈ 104 µg/mL); in test [8], 250 µM (≈ 104 µg/mL); in [9], 500 µM (≈ 207 µg/mL); in test [10], 500 µM (≈ 207 µg/mL).
